According to ChEMBL document CHEMBL3758086, “Inhibitory effect of phenothiazine- and phenoxazine-derived chloroacetamides on Leishmania major growth and Trypanosoma brucei trypanothione reductase” (Eur J Med Chem, 2016):
Activity calls are given as the source filed them. The rule behind the calls is not given here.

Key:
[1] = tested on: K562; test: Cytotoxicity against human K562 cells assessed as cell growth inhibition after 48 hrs by Neubauer counting chamber analysis; type: cell-based; details: K562, 48 h
[2] = target: Trypanothione reductase (Trypanosoma brucei brucei) (UniProt P39051); test: Reversible inhibition of recombinant Trypanosoma brucei trypanothione reductase
[3] = tested on: Leishmania major; test: Antileishmanial activity against promastigote stage of Leishmania major assessed as inhibition of parasite proliferation after 48 hrs by Alamar Blue assay; type: functional, organism-based
[4] = target: Trypanothione reductase (Trypanosoma brucei brucei) (UniProt P39051); test: Inhibition of recombinant Trypanosoma brucei trypanothione reductase at 100 uM in presence of NADPH, trypanothione disulphide
Outline: (§1)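 T. brucei TR (1 µM) preincubated at 25 °C in 200 µL TR assay buffer with 400 µM NADPH and compound (25, 50 or 100 µM) or DMSO (5%). At 10, 30, 60, 120 and 180 min, a 5 µL aliquot went into a 1 mL standard assay with 100 µM NADPH, started with 100 µM trypanothione disulfide. Absorbance decrease at 340 nm followed at 25 °C.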

[5] = target: T1, Tryparedoxin peroxidase (Trypanosoma brucei) (UniProt Q9GU47); test: Time dependent inhibition of Trypanosoma brucei tryparedoxin peroxidase preincubated for 10 mins in presence of NADPH, tryparedoxin, T(SH)2 followed by addition of hydrogen peroxide
T1 sequence (whole entry): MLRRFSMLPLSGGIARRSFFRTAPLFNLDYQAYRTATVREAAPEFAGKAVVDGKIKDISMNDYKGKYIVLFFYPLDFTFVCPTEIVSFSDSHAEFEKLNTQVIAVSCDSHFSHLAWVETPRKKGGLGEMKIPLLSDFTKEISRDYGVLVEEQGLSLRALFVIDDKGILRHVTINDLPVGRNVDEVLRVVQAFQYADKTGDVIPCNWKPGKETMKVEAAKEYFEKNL
Outline: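 Peroxidase cascade mixture of NADPH, T. brucei TR, tryparedoxin, peroxidase, T(SH)2 and inhibitor incubated 10 min, then reaction started with H2O2.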

[6] = target: Trypanothione reductase (Trypanosoma brucei brucei) (UniProt P39051); details: 50 uM
[7] = target: Trypanothione reductase (Trypanosoma brucei brucei) (UniProt P39051); test: Inhibition of recombinant Trypanosoma brucei trypanothione reductase at 25 uM in presence of NADPH, trypanothione disulphide; outline: as §1

Trypanothione reductase (Trypanosoma brucei brucei), sequence (P39051 whole entry, looked up): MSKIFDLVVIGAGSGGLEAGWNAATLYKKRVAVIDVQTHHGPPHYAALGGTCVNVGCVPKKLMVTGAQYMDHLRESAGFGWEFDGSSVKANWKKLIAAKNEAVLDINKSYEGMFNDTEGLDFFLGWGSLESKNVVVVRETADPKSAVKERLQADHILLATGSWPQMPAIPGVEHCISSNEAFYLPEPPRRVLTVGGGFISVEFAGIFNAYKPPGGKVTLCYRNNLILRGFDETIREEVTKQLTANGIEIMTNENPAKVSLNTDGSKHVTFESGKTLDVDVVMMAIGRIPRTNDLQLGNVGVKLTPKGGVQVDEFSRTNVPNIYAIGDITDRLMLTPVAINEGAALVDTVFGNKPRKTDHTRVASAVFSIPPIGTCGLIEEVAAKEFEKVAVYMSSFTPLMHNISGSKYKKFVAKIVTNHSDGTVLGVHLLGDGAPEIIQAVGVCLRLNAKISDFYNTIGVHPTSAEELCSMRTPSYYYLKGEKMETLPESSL

inhibition [2] | inhibition [4] | TDI [5] | inhibition [6] | inhibition [7] | SMILES | IC50 [1] [µM] | IC50 [3] [µM]
inactive | – | – | – | – | O=C(CCl)N1c2cc(Cl)ccc2Oc2ccc(Cl)cc21 | 2.03 | 9.5
inactive | – | – | – | – | O=C(CCl)n1c2ccccc2c2ccccc21 | 6.44 | > 100
inactive | – | – | – | – | O=C(CCCCl)N1c2ccccc2Oc2ccc(Cl)cc21 | > 90 | > 100
inactive | – | – | – | – | O=C(C(Cl)CCl)N1c2ccccc2Oc2ccccc21 (centres undefined) | – | 9.6
inactive | – | – | – | – | O=C(CCl)N(c1ccccc1)c1cccc(Cl)c1 | – | 40.3
inactive | – | – | – | – | O=C(CCCl)N1c2ccccc2Oc2ccc(Cl)cc21 | 10.2 | 15.7
inactive | – | – | – | – | O=C(CCCl)N1c2ccccc2Oc2ccccc21 | 15.2 | 39.1
inactive | – | – | – | inactive | Clc1ccc2c(c1)Nc1ccccc1O2 | – | 69.2

The remaining lines, values behind:

SMILES | inhibition [2] | inhibition [4] | TDI [5] | inhibition [6] | inhibition [7] | IC50 [1] [µM] | IC50 [3] [µM]
O=C(CCl)N1c2ccccc2Sc2ccc(Cl)cc21 | inactive | – | – | – | – | 3.2 | 10.4
CC(=O)N1c2ccccc2Oc2ccc(Cl)cc21 | inactive | inactive | – | – | – | > 30 | > 100
N=C(N)c1ccc(OCCCCCOc2ccc(C(=N)N)cc2)cc1 | – | – | – | – | – | – | 84
O=C(CCl)N1c2ccccc2Oc2ccc(C(F)(F)F)cc21 | inactive | – | – | – | – | – | 9.6
O=C(CCl)N1c2ccccc2CCc2ccccc21 | inactive | – | – | – | – | 4.8 | 43.3
O=C(CCl)N1c2ccccc2COc2ccc(Cl)cc21 | inactive | – | inactive | – | – | 3.3 | 7.2
O=C(CCl)N1c2ccccc2Oc2ccc(Cl)cc21 | inactive | – | – | inactive | – | 3 | 7.6
NC[C@@H]1O[C@H](O[C@H]2[C@@H](O)[C@H](O[C@@H]3[C@@H](O)[C@H](N)C[C@H](N)[C@H]3O[C@H]3O[C@H](CO)[C@@H](O)[C@H](O)[C@H]3N)O[C@@H]2CO)[C@H](N)[C@@H](O)[C@@H]1O [PAROMOMYCIN] | – | – | – | – | – | – | > 100
CC(Cl)C(=O)N1c2ccccc2Oc2ccccc21 (centres undefined) | inactive | – | – | – | – | > 30 | > 100
O=C(CCl)N1c2ccccc2Sc2ccccc21 | inactive | – | inactive | – | – | 5 | 9.3
ClCCN1c2ccccc2Oc2ccc(Cl)cc21 | inactive | – | – | – | – | – | > 100
O=C(C(Cl)Cl)N1c2ccccc2Oc2ccccc21 | inactive | – | – | – | – | > 30 | 82
CCCCCCCCCCCCCCCCOP(=O)([O-])OCC[N+](C)(C)C [MILTEFOSINE] | – | – | – | – | – | – | 36
O=C(CCl)Nc1cc(Cl)ccc1Oc1ccccc1 | inactive | – | – | – | – | – | 42.6
N#CCC(=O)N1c2ccccc2Oc2ccccc21 | inactive | – | – | – | – | 23 | > 100
O=C(CBr)N1c2ccccc2Oc2ccc(Cl)cc21 | inactive | – | – | – | – | 6.15 | > 100
C[C@@H]1[C@H](O)[C@@H](C)/C=C/C=C/C=C/C=C/C=C/C=C/C=C/[C@H](O[C@@H]2O[C@H](C)[C@@H](O)[C@H](N)[C@@H]2O)C[C@@H]2O[C@](O)(C[C@@H](O)C[C@@H](O)[C@H](O)CC[C@@H](O)C[C@@H](O)CC(=O)O[C@H]1C)C[C@H](O)[C@H]2C(=O)O [AMPHOTERICIN B] | – | – | – | – | – | – | 0.33
O=C(CCl)N1c2ccccc2C=Cc2ccccc21 | inactive | – | – | – | – | 6.2 | 48.1
